Type in all cases: functional
Test [1] relates to Mus musculus. In words: (§1) Effect on the survival rate of mouse infected with herpes genitalis (HSV-2) administered intravaginally at 2% dosage twice in a day. A digest of the protocol:
(§2)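 HSV-2 mouse genital model, infected intravaginally. Drug prepared in water + 1% gum tragacanth and given intravaginally b.i.d. via saturated cotton tampons, starting 4 h postinfection. Tampons were re-dosed with 0.02 mL 6 h after insertion and replaced daily. Test ended at day 14, with survivors assigned survival time >14 days. Read-out: % survival and average survival time.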

Another test deals with Human alphaherpesvirus 2. The test is described as §1. A digest of the protocol:
as §2

Test [2] deals with Mus musculus. Description: Effect on the survival rate of mouse infected with herpes genitalis (HSV-2) administered intravaginally at 5% dosage twice in a day. The gist of the method: as §2

Turning to `O=C(O)CP(=O)(O)O` [FOSFONET], the Average survival with Mus musculus [1] and in the test with Mus musculus [2] was greater than 13 days each time. For the same compound, the Survival with Human alphaherpesvirus 2 and with Mus musculus [2] was 90% throughout.

For the origin of these results see ChEMBL document CHEMBL1121642, “Synthesis and antiherpetic activity of some 4-[(aryloxy)alkyl]pyrazoles” (1981).
